# bCat nuc transl: modulators of beta-catenin nuclear translocation, primary screen, imaging, HeLa cells, immunofluorescence, high-content. AID 1665, 2009. actives 0.3% (n = 190,000). nuclear translocation activity, % at 5 µM;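 active = nuclear translocation activity above 50% at 5 µM, with a well cell count of 50 or more; inconclusive = wells under 50 cells across six images, flagged as toxic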;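 note: per-cell ratio of nuclear to cytoplasmic median beta-catenin stain intensity; plate controls were DMSO negative control for no effect and GSK-3 inhibitor IX positive control for full effect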
#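 Test system: HeLa cells, endogenous beta-catenin; Compound: single 5 µM dose plus 0.02–20 µM confirmation series; Times: compound exposure 24 h at 37°C; Signal: fluorescence imaging of beta-catenin antibody stain plus DAPI; Read-out: % activation, nuclear-to-cytoplasmic median beta-catenin signal ratio per cell.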
# MT stabilizer: microtubule stabilizers in HeLa cells, primary screen, imaging, high-content imaging | HeLa tubulin immunostaining HCS, 24 h; share of cells brighter than vehicle mean+2SD | % tubulin-high responders, % at 10 µM | actives 0.83% (n = 200,000) | AID 2205, 2009;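 active = plate Z-score above 3 for both tubulin-high and condensed-nucleus cell shares, with cell loss under 80%, at 10 µM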;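 note: anti alpha tubulin signal scored within the nucleus-defined area of each cell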
# Autophagy mod: autophagy modulators in MEF cells, primary screen, imaging, high-content, MEF GFP-LC3; calls only at 10 µM (by protocol); AID 463193, 2010; MEF GFP-LC3 puncta imaging; test concentration mostly 10 µM; actives 0.98% (n = 190,000);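 active = percentage of spot-positive cells more than 3 SD above its plate mean, without a fluorescence outlier flag or 80% toxicity; inconclusive = no clear call, values can overlap the other calls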;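 note: spot-positive cell cutoff set from DMSO-treated cells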
# Insulin prom up: insulin promoter activators in MIN6 cells, imaging, high-content screening, mouse beta cells; MIN6 insulin promoter-GFP reporter; hits give high values; z-score at 5 µM; actives 0.3% (n = 190,000); AID 1625, 2009;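 active = z-score above 3 at 5 µM with at least 500 cells counted in the well; inconclusive = wells under 500 cells, flagged as cytotoxic or low count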
# * hit, by the source's call; i = inactive; ? = inconclusive; · = not tested or not shown; + = active, no number. In the library only some 1.9% were active in any assay of this set; here they are far more common.
SMILES,bCat nuc transl,MT stabilizer,Autophagy mod,Insulin prom up
CC1CCCN(c2nc3c(c(=O)n(C)c(=O)n3C)n2CCSc2nc3ccccc3s2)C1 (stereo not drawn),-2,2,i,3.2*
Cc1cc(/C=C2\NC(=S)N(C)C2=O)ccc1N1CCCC1,0,4,+,·
O=C(O)c1ccccc1C(=O)N1CC=C(c2ccccc2)CC1,0,2,i,-2.1
O=C(N/N=C/c1cccs1)c1cc(C2CC2)nc2ccccc12,61*,17*,i,-0.03
Cc1nn(-c2ccccc2)c2c1C(c1ccc([N+](=O)[O-])cc1)N1C(=N2)C(=O)Nc2ccccc21 (stereo not drawn),0,3,i,-1.4
Cc1c(C(=O)OCc2ccccc2)[nH]c2c1C(=O)CC(c1ccco1)C2 (stereo not drawn),120*,7,i,0.96
CCOc1ccc(N2C(=O)CC(Sc3nnnn3-c3ccccc3)C2=O)cc1 (stereo not drawn),-2,2,+,0.05
CC(C)c1cc(-c2cc(C(=O)NCc3ccccc3)on2)nc(NCC2CC2)n1,-1,·,·,-1.4
O=C(Nc1ccc2c(c1)OCCO2)c1cc(-c2ccccn2)nc2ccc(Br)cc12,1,3,+,0.22
COc1ccc(Nc2nc(C)nc3sc4c(c23)CCC4)cc1O,2,21*,i,-0.56
Cc1ccc(CNC(=O)Cc2ccc(-c3ccccc3)cc2)cc1,·,16,i,·
COc1ccc(/C=N/Nc2ccc([N+](=O)[O-])cc2)cc1Cn1cc([N+](=O)[O-])cn1,51*,9,i,0.23
CC(=O)N1C(O)CC(C)N1c1ccccc1 (stereo not drawn),3,2,i,0.19
O=C(O)CNC(=O)/C(=C\c1ccc2c(c1)OCO2)NC(=O)c1ccc(Br)cc1,1,4,i,-1.3
CC(C)(C)c1ccc(Cn2c(=N)n(CC(O)c3ccco3)c3ccccc32)cc1 (stereo not drawn),-1,9.5*,i,-5.5
CC(C)[C@H](NS(=O)(=O)c1cccc(C(F)(F)F)c1)C(=O)OCC(N)=O,-2,5,i,-0.1
OC(CNCc1ccc(Cl)cc1)(c1ccccc1)c1ccc(F)cc1 (stereo not drawn),3,2,+,·
O=C(Nc1ccc(N2CCN(C(=O)c3ccccc3)CC2)cc1)c1ccc([N+](=O)[O-])o1,1,15*,i,·
O=c1[nH]c(/C=C/c2ccccc2OC(F)F)nc2c1cnn2-c1ccccc1,0,2,i,3.2*
Cn1c(=O)[nH]c(=O)c2c1nc(NC1CCCCC1)n2CC(=O)NC1CCCCC1,·,3,+,-0.11
C=CCNC(=O)C(=O)NCCOc1ccccc1Cl,3,23*,i,0.81
Cc1cc(Cl)ccc1Oc1nccc(N(C)C)c1C#N,0,1,i,-0.38
Cc1cc(C)c(S(=O)(=O)N2CCCOC2CNC(=O)C(=O)NCc2cccs2)c(C)c1 (stereo not drawn),-4,3,i,0.46
Cn1nc(C(F)(F)F)c(C(=O)Nc2ccc(Cl)cc2)c1Cl,2,2,i,0.1
CCN(c1ccccc1)S(=O)(=O)c1ccc(Cl)c(NC(=O)CSc2nncs2)c1,-1,7,i,0.16
SMILES,bCat nuc transl,MT stabilizer,Autophagy mod,Insulin prom up
O=C(/C=C/c1cccc([N+](=O)[O-])c1)Nc1ccc(Cl)cn1,3,10*,i,-0.42
COc1cc2c(cc1OC)C(c1ccc3c(c1)OCO3)C1=C(CC(C)(C)CC1=O)N2 (stereo not drawn),0,2,i,-0.23
COc1ccc(Cl)cc1C(=O)Nc1nnn(C)n1,·,2,i,·
COc1ccc2[nH]c3c(N4CCc5ccccc5C4)ncnc3c2c1,115*,·,·,·
CCOc1ccccc1C1CC(=O)Nc2cc3c(cc21)OCO3 (stereo not drawn),2,29*,i,-2.7
COC(=O)c1ccc2c(=O)n(CC3CCCO3)c(SCC(=O)Nc3ccccc3Cl)nc2c1 (stereo not drawn),·,3,i,-0.95
O=C(C1=C(c2ccccc2)C(=O)c2ccccc2C1=O)c1ccccc1,0,5,+,?
Cc1cc(C)c(C)c(S(=O)(=O)N2CCCCC2C(=O)O)c1C (stereo not drawn),-2,3,i,0.12
CCc1cccc(CC)c1N(COC)C(=O)Cn1ccccc1=N,-3,4,+,0.97
CCc1ccc(C(=O)/C=C/c2ccc([N+](=O)[O-])o2)cc1,·,0,+,0.16
Cn1ncc(N=Cc2c(O)ccc3ccccc23)c1C(=O)Nc1cccc(Cl)c1,9,15*,+,2.3
COc1ccc(COc2cc(-c3cccc(OC)c3)nc3ccc(NC(=O)C(C)C)cc23)cc1,·,12,i,0.21
O=C(CCN1C(=O)c2cccc3cccc(c23)C1=O)NCc1ccco1,0,1,i,-0.35
CCOC(=O)C1CCCN(C(=O)c2ccc(CNS(=O)(=O)c3ccc(C)cc3)cc2)C1 (stereo not drawn),0,2,i,-0.28
COc1ccc(N2CC(C(=O)N/N=C/c3ccc(C)cc3)CC2=O)cc1 (stereo not drawn),54*,21,i,0.1
CCOC(=O)COc1cccc2c(=O)n(CC(=O)NCc3ccc(F)cc3)ccc12,74*,·,·,-0.8
COc1ccc(/C=C(\C#N)c2nc3ccc(C)cc3[nH]2)cc1Oc1ccc(C(F)(F)F)cc1[N+](=O)[O-],1,4,+,-0.8
O=C(/C=C/c1cccc(F)c1)N1CCN(c2ncccn2)CC1,0,1,i,0.23
O=Cc1ccccc1Oc1ccccc1,-4,2,i,-0.42
Cc1ccnc(N2C(=O)c3cccc4c([N+](=O)[O-])ccc(c34)C2=O)c1,1,4,i,3.1*
CCc1ccc(NC(=O)COC(=O)c2ccc(Cl)c(S(=O)(=O)N3CCCCCC3)c2)cc1,1,2,i,0.09
CC(/C=N/NC(=O)c1cc(-c2cccnc2)nc2c1c(C)nn2-c1ccccc1)=C\c1ccccc1,-2,5,+,-0.72
Fc1ccc(N/N=C/c2ccc(N3CCOCC3)cc2)c(F)c1,-2,6,i,0.27
COc1cc2c3nnc(-c4ccccc4)c-3cn(Cc3ccccc3F)c2cc1OC,0,5,i,·
O=C(O)CC1(CC(=O)Nc2cc(F)ccc2Cl)CCCCC1,-4,·,·,·
SMILES,bCat nuc transl,MT stabilizer,Autophagy mod,Insulin prom up
O=C(c1cccc(S(=O)(=O)N2CCOCC2)c1)N1CCCCCC1,2,3,+,0.09
CCN1C(=O)/C(=C2\C=Cc3cc(C)ccc3N2CC)OC1=S,-2,4,+,0.45
O=C(COC(=O)CCSc1ccccc1)NCc1ccccc1,0,4,i,-1.2
O=C(/C(C=Nc1cc2c(oc1=O)CCCC2=O)=C(\O)c1ccccc1)c1ccccc1,0,4,i,0.52
COCCCNC(=O)CN1C(=O)/C(=C/c2ccccc2)Sc2ccccc21,0,·,·,-0.09
NC(N)=N/N=C/c1cccc(Cl)c1Cl,-3,3,i,0.74
COc1ccc(C(C)(C)C)cc1NC(=O)Cn1cnnn1,9,4,i,0.29
O=[N+]([O-])c1ccc(-c2nc(C(Cl)Cl)c3ccccc3n2)cc1,0,·,·,?
